Data set [1] has as its system Plasmodium falciparum. The experiment in a line: Antimalarial activity against chloroquine-sensitive Plasmodium falciparum 3D7 infected in erythrocytes after 48 hrs by SYBR Green 1-based fluorescence assay. Particulars: 3D7, 48 h. The data set is classed as functional, organism-based.
For data set [2], the system named is Plasmodium falciparum. The experiment in a line: Antimalarial activity against chloroquine-resistant Plasmodium falciparum Dd2 infected in erythrocytes after 48 hrs by SYBR Green 1-based fluorescence assay. Format: functional, organism-based. Particulars: Dd2, 48 h.
The next data set relates to MCF7. Briefly: Cytotoxicity against human MCF7 cells after 24 hrs by MTT assay. The data set is classed as functional, cell-based. Particulars: MCF7, 24 h. Summed up:
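MCF-7 breast cancer cells grown in RPMI 1640 with 10% heat-inactivated horse serum, 2 mM L-glutamine and antibiotics, 5% CO2, 37 °C. 2 × 10^4 cells per well exposed to increasing compound concentrations for 24 h at 37 °C. MTT added (5 mg/mL stock), 4 h, then 10% SDS overnight. OD read at 550 nm (ref 630 nm). IC50 from growth inhibition; mean ± SD, three experiments.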
(In general: Tetrazolium assays rely on reduction of a dye to a coloured formazan, in cell work by metabolically active cells.)

Data set [3] in a line: Selectivity index, ratio of IC50 for human MCF7 cells to IC50 for chloroquine-sensitive Plasmodium falciparum 3D7. Format: toxicity, cell-based. As to conditions: read-out: Ratio IC50.
Data set [4] in a line: Selectivity index, ratio of IC50 for human MCF7 cells to IC50 for chloroquine-resistant Plasmodium falciparum Dd2. Format: toxicity, cell-based. Particulars: read-out: Ratio IC50.

SMILES strings stand for the structures.

The term IC50 denotes the midpoint of a concentration-inhibition curve. Read a low IC50 as higher potency. Take `COc1ccc(C(=O)O[C@@H](C=C(C)C)C[C@@H](C)[C@H]2CC[C@@]3(C)[C@@H]4[C@@H](OC)C=C5[C@@H](CC[C@H](O)C5(C)C)[C@]4(C)CC[C@]23C)cc1` [KARAVOATE M]: the IC50 was 1.3 µM in the data set with Plasmodium falciparum [1], 0.6 µM with Plasmodium falciparum [2] and over 133 µM in the data set with MCF7. Further, the values for the selectivity ratio in data set [3] and in data set [4] were over 43.6 and over 215, respectively.

Regarding `CCC(=O)O[C@@H](C=C(C)C)C[C@@H](C)[C@H]1CC[C@@]2(C)[C@@H]3[C@@H](OC)C=C4[C@@H](CC[C@H](O)C4(C)C)[C@]3(C)CC[C@]12C` [KARAVOATE C], the IC50 in the data set on Plasmodium falciparum [1] stood at 5.1 µM; with Plasmodium falciparum [2] it was 22 µM; in the data set on MCF7, 19.1 µM. Moreover, the results for the selectivity ratio in data set [3] and in data set [4] were 3.7 and 0.9, respectively.

As for `CO[C@H]1C=C2[C@@H](CC[C@H](O)C2(C)C)[C@]2(C)CC[C@]3(C)[C@@H]([C@H](C)C[C@H](C=C(C)C)OC(=O)c4ccc([N+](=O)[O-])cc4)CC[C@@]3(C)[C@H]12` [KARAVOATE I], the IC50 is 2.6 µM in the data set with Plasmodium falciparum [1], 0.5 µM in the data set with Plasmodium falciparum [2] and over 133 µM with MCF7. The selectivity ratio in data set [3] is over 51.4; in data set [4], over 296.

Regarding `CCCC(=O)O[C@@H](C=C(C)C)C[C@@H](C)[C@H]1CC[C@@]2(C)[C@@H]3[C@@H](OC)C=C4[C@@H](CC[C@H](O)C4(C)C)[C@]3(C)CC[C@]12C` [KARAVOATE E], the results for the IC50 in the data set with Plasmodium falciparum [1], in the data set with Plasmodium falciparum [2] and with MCF7 were 3.5 µM, 0.6 µM and 73.8 µM, respectively. Further, the selectivity ratio in data set [3] amounted to 20.8; in data set [4], 116.

With `CCCC(=O)O[C@H]1CC[C@@H]2C(=C[C@H](OC)[C@@H]3[C@@]2(C)CC[C@]2(C)[C@@H]([C@H](C)C[C@H](C=C(C)C)OC(=O)CCC)CC[C@@]32C)C1(C)C` [KARAVOATE F], the IC50 in the data set with Plasmodium falciparum [1] was 6.9 µM; in the data set on Plasmodium falciparum [2] it was 8.4 µM; in the data set with MCF7, over 133 µM. The selectivity ratio in data set [3] is over 19.4; in data set [4] it was over 15.8.

Turning to `CO[C@H]1C=C2[C@@H](CC[C@H](OC(=O)c3ccccc3)C2(C)C)[C@]2(C)CC[C@]3(C)[C@@H]([C@H](C)C[C@H](C=C(C)C)OC(=O)c4ccccc4)CC[C@@]3(C)[C@H]12` [KARAVOATE H], the figures for the IC50 with Plasmodium falciparum [1], in the data set on Plasmodium falciparum [2] and in the data set with MCF7 were 36.4 µM, 30.5 µM and over 133 µM, respectively. Further, the values for the selectivity ratio in data set [3] and in data set [4] were over 3.7 and over 4.4, respectively.

As for `CO[C@H]1C=C2[C@@H](CC[C@H](O)C2(C)C)[C@]2(C)CC[C@]3(C)[C@@H]([C@H](C)C[C@H](C=C(C)C)OC(C)=O)CC[C@@]3(C)[C@H]12` [KARAVOATE A], the values for the IC50 with Plasmodium falciparum [1], with Plasmodium falciparum [2] and with MCF7 were 6.7 µM, 9.2 µM and 22.9 µM, respectively. The selectivity ratio in data set [3] came out at 3.4; in data set [4], 2.5.

Take `COc1ccc(C(=O)O[C@H]2CC[C@@H]3C(=C[C@H](OC)[C@@H]4[C@@]3(C)CC[C@]3(C)[C@@H]([C@H](C)C[C@H](C=C(C)C)OC(=O)c5ccc(OC)cc5)CC[C@@]43C)C2(C)C)cc1` [KARAVOATE N]: the IC50 in the data set with Plasmodium falciparum [1] was 2.4 µM; in the data set with Plasmodium falciparum [2], 47.9 µM; in the data set with MCF7, over 133 µM. Further, the selectivity ratio was over 55.4 in data set [3] and over 2.8 in data set [4].

Take `CCC(=O)O[C@H]1CC[C@@H]2C(=C[C@H](OC)[C@@H]3[C@@]2(C)CC[C@]2(C)[C@@H]([C@H](C)C[C@H](C=C(C)C)OC(=O)CC)CC[C@@]32C)C1(C)C` [KARAVOATE D]: the IC50 is 1.5 µM with Plasmodium falciparum [1], 0.4 µM in the data set with Plasmodium falciparum [2] and over 133 µM in the data set on MCF7. For the same compound, the selectivity ratio in data set [3] was over 89; in data set [4] it was over 350.

For `CO[C@H]1C=C2[C@@H](CC[C@H](OC(=O)c3ccc(Cl)cc3)C2(C)C)[C@]2(C)CC[C@]3(C)[C@@H]([C@H](C)C[C@H](C=C(C)C)OC(=O)c4ccc(Cl)cc4)CC[C@@]3(C)[C@H]12` [KARAVOATE L], the figures for the IC50 in the data set with Plasmodium falciparum [1], with Plasmodium falciparum [2] and in the data set on MCF7 were 22.5 µM, 66 µM and over 133 µM, respectively. In addition, the selectivity ratio in data set [3] is over 5.9; in data set [4], over 2.

In the case of `CO[C@H]1C=C2[C@@H](CC[C@H](O)C2(C)C)[C@]2(C)CC[C@]3(C)[C@@H]([C@H](C)C[C@@H](O)C=C(C)C)CC[C@@]3(C)[C@H]12` [KARAVELAGENIN C], the figures for the IC50 with Plasmodium falciparum [1], with Plasmodium falciparum [2] and in the data set with MCF7 were 10.4 µM, 11.2 µM and 16.7 µM, respectively. For the same compound, the selectivity ratio in data set [3] turned out to be 1.6; in data set [4], 1.4.

In the case of `CO[C@H]1C=C2[C@@H](CC[C@H](OC(=O)/C=C/c3ccccc3)C2(C)C)[C@]2(C)CC[C@]3(C)[C@@H]([C@H](C)C[C@H](C=C(C)C)OC(=O)/C=C/c4ccccc4)CC[C@@]3(C)[C@H]12` [KARAVOATE P], the IC50 in the data set with Plasmodium falciparum [1] is 65.2 µM; with Plasmodium falciparum [2], 56.6 µM; in the data set on MCF7 it was over 133 µM. Moreover, the selectivity ratio is over 2 in data set [3] and over 2.4 in data set [4].

On to `CO[C@H]1C=C2[C@@H](CC[C@H](O)C2(C)C)[C@]2(C)CC[C@]3(C)[C@@H]([C@H](C)C[C@H](C=C(C)C)OC(=O)/C=C/c4ccccc4)CC[C@@]3(C)[C@H]12` [KARAVOATE O], for which the IC50 in the data set with Plasmodium falciparum [1] is 6.6 µM; in the data set on Plasmodium falciparum [2] it was 26.7 µM; with MCF7, over 133 µM. The selectivity ratio in data set [3] is over 20.3; in data set [4] it was over 5.

On to `CO[C@H]1C=C2[C@@H](CC[C@H](O)C2(C)C)[C@]2(C)C[C@@H](O)[C@]3(C)[C@@H]([C@H](C)C[C@@H](O)C=C(C)C)CC[C@@]3(C)[C@H]12` [CUCURBALSAMINOL C], for which the IC50 in the data set with Plasmodium falciparum [1] came to 52.7 µM; in the data set with Plasmodium falciparum [2], 67.6 µM; in the data set with MCF7 it was 43.3 µM. Further, the selectivity ratio in data set [3] was determined as 0.8; in data set [4], 0.6.

On to `CO[C@H]1C=C2[C@@H](CC[C@H](OC(=O)c3ccc([N+](=O)[O-])cc3)C2(C)C)[C@]2(C)CC[C@]3(C)[C@@H]([C@H](C)C[C@H](C=C(C)C)OC(=O)c4ccc([N+](=O)[O-])cc4)CC[C@@]3(C)[C@H]12` [KARAVOATE J], for which the figures for the IC50 in the data set with Plasmodium falciparum [1], in the data set on Plasmodium falciparum [2] and in the data set with MCF7 were 18.6 µM, 20.7 µM and over 133 µM, respectively. The selectivity ratio in data set [3] is over 7.2; in data set [4], over 6.43.

Consider `CO[C@H]1C=C2[C@@H](CC[C@H](O)C2(C)C)[C@]2(C)CC[C@]3(C)[C@@H]([C@H](C)C[C@H](C=C(C)C)OC(=O)c4ccc(Cl)cc4)CC[C@@]3(C)[C@H]12` [KARAVOATE K], for which the IC50 was 13.3 µM in the data set on Plasmodium falciparum [1], 23.3 µM in the data set with Plasmodium falciparum [2] and over 133 µM in the data set on MCF7. Further, the selectivity ratio in data set [3] is over 10; in data set [4], over 5.7.

Consider `CO[C@H]1C=C2[C@@H](CC[C@H](OC(C)=O)C2(C)C)[C@]2(C)CC[C@]3(C)[C@@H]([C@H](C)C[C@H](C=C(C)C)OC(C)=O)CC[C@@]3(C)[C@H]12` [KARAVOATE B], for which the IC50 in the data set on Plasmodium falciparum [1] is 0.5 µM; in the data set with Plasmodium falciparum [2], 0.5 µM; with MCF7, 68.1 µM. In addition, the selectivity ratio in data set [3] came out at 151; in data set [4], 126.

The values are drawn from ChEMBL document CHEMBL1641571, “Karavilagenin C derivatives as antimalarials” (Bioorg Med Chem, 2011).
